Laboratory results as given in ChEMBL document CHEMBL4351001, “2-Aminoimidazole-based antagonists of the 5-HT6 receptor - A new concept in aminergic GPCR ligand design” (Eur J Med Chem, 2019).
Values after ≈ are worked out from the molar mass of the structure shown. Active and inactive are the calls of the source. No cut-off for these calls is given here.

What was measured:
[1] = target: T1, Muscarinic acetylcholine receptor M5 (Homo sapiens) (UniProt P08912); test: Displacement of [3H]4-DAMP from human recombinant muscarinic M5 receptor at 10^-6 M measured after 60 mins by scintillation counter method relative to control
T1 sequence (whole entry): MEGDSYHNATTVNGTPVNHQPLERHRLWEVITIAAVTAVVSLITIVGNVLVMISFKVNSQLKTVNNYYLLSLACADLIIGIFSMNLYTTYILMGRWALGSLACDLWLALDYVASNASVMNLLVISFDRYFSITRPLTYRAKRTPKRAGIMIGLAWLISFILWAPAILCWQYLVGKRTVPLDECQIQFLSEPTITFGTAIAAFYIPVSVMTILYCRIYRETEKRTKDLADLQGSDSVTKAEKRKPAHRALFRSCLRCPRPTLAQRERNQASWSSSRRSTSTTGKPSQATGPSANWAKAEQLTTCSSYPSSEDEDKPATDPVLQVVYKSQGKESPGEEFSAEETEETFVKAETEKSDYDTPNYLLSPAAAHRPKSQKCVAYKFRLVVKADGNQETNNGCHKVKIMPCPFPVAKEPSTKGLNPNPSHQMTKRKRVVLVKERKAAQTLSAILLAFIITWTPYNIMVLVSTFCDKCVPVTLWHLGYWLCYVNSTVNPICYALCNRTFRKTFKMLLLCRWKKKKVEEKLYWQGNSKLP

[2] = target: T2, 5-hydroxytryptamine receptor 1A (Homo sapiens, UniProt P08908); test: Displacement of [3H]-8-OH-DPAT from human 5HT1A receptor expressed in HEK293 cells incubated for 1 hr by liquid scintillation counter method; format: cell-based
T2 sequence (P08908 whole entry): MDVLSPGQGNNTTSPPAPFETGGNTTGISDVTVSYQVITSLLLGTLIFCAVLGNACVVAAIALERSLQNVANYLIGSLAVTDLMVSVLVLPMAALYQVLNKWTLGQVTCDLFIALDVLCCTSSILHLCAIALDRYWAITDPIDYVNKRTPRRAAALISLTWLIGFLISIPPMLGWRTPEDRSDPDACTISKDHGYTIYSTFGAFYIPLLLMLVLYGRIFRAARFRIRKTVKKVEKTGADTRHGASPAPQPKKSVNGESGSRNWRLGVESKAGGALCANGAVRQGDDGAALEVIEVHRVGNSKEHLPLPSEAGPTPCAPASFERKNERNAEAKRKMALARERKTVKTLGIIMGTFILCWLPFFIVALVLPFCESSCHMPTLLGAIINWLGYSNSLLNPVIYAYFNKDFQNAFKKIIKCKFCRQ
Method in brief: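 HEK293 cells stably expressing human 5-HT1AR; membranes in 50 mM Tris–HCl, 0.1 mM EDTA, 4 mM MgCl2, 10 μM pargyline, 0.1% ascorbate; incubated 1 h at room temperature, then filtered. Nonspecific binding defined with 10 μM 5-HT.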

[3] = target: T3, 5-hydroxytryptamine receptor 2C (Homo sapiens) (UniProt P28335); test: Displacement of [3H]mesulergine from human recombinant 5HT2C serotonin receptor at 10^-6M incubated for 120 mins by scintillation counter method relative to control
T3 sequence (whole entry): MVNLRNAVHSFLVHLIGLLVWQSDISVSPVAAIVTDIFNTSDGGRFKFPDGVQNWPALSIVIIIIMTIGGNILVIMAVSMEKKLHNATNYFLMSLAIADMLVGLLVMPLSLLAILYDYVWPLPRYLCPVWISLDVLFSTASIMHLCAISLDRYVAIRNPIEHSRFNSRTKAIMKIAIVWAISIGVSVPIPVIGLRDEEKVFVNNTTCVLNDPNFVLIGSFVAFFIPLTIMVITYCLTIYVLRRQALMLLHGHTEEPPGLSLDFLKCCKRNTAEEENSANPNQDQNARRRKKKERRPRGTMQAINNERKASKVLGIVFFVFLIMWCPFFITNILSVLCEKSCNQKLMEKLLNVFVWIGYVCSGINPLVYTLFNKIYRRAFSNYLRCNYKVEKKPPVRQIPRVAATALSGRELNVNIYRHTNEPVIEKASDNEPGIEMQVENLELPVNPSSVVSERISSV

[4] = target: 5-hydroxytryptamine receptor 2B (Homo sapiens) (UniProt P41595); test: Displacement of [3H] mesulergine from human recombinant 5HT2B receptor at 10^-6 M measured after 60 mins by scintillation counting method relative to control
5-hydroxytryptamine receptor 2B (Homo sapiens), sequence (P41595 whole entry): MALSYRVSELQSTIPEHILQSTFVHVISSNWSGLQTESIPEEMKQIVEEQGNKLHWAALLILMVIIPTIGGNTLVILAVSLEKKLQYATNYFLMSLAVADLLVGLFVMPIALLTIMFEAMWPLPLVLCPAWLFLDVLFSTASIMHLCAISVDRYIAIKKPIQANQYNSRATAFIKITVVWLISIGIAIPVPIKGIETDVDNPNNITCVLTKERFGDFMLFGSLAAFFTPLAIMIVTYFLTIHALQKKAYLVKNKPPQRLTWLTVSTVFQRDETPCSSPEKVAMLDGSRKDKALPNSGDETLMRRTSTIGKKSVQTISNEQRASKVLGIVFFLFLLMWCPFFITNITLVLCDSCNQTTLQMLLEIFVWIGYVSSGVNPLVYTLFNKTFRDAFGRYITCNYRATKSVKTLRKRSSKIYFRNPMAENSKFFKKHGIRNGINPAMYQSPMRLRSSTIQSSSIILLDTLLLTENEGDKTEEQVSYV

[5] = target: T4, Muscarinic acetylcholine receptor M1 (Homo sapiens) (UniProt P11229); test: Displacement of [3H] pirenzepine from human recombinant muscarinic M1 receptor at 10^-6 M measured after 60 mins by scintillation counter method relative to control
T4 sequence (whole entry): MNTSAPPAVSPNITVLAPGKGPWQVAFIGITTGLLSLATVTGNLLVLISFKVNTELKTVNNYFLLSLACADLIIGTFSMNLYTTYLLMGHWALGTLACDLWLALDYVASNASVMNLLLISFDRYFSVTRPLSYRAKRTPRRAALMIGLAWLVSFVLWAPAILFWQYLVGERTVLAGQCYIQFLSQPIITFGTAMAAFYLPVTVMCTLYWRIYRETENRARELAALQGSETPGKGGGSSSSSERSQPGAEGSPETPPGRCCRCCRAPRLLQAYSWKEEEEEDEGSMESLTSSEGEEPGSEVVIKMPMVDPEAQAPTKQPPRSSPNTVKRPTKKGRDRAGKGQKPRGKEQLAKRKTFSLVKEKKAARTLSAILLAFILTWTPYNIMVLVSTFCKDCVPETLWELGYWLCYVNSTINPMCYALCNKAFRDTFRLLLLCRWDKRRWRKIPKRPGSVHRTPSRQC

[6] = target: T5, Alpha-1A adrenergic receptor (Rattus norvegicus) (UniProt P43140); test: Displacement of [3H] prazosin from rat alpha 1A adrenergic receptor at 10^-6 M measured after 60 mins by scintillation counter method relative to control
T5 sequence (whole entry): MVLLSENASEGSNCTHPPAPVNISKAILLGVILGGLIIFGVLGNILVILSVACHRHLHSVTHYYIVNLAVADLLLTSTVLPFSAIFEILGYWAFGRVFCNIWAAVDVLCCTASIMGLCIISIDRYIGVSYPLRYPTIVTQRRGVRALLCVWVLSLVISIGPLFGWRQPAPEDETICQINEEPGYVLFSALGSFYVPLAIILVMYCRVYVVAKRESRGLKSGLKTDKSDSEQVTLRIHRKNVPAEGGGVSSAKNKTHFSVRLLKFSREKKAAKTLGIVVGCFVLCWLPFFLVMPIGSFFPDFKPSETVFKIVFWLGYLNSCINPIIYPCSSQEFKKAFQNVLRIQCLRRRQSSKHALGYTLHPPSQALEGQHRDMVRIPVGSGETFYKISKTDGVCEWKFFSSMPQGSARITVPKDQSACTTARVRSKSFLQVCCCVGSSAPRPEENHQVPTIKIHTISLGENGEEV

[7] = target: 5-hydroxytryptamine receptor 2A (Homo sapiens, UniProt P28223); test: Displacement of [3H]ketanserin from human 5HT2A receptor expressed in CHOK1 cells incubated for 1 hr by liquid scintillation counter method; format: cell-based; details: read-out: Ki
5-hydroxytryptamine receptor 2A, sequence (P28223 whole entry): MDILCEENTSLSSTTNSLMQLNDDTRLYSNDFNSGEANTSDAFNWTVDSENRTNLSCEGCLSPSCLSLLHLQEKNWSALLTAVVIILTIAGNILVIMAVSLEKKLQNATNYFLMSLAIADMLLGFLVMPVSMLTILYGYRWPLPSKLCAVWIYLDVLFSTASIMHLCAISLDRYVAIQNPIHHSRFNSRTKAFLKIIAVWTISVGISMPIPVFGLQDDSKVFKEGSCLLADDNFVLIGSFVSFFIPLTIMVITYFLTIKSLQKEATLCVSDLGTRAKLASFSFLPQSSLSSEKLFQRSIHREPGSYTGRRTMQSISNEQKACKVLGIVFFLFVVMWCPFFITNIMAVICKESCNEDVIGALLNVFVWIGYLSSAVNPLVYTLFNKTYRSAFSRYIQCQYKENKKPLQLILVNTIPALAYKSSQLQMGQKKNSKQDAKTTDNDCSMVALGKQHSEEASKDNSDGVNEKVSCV

in vitro [8] = details: rat
Rattus norvegicus = test: Reversal of scopolamine induced cognitive impairment impairment in Sprague-Dawley rat at 1 mg/kg, po pre treated for 2 hrs followed by scopolamine addition further treated for 30 mins and measured after 1 hr by novel object recognition test; format: functional, organism-based
Method in brief: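 Male Sprague–Dawley rats (~250 g); open-field habituation 5 min 24 h before test. Compounds p.o. 120 min and scopolamine 1.25 mg/kg i.p. 30 min before 3-min familiarization trial; 3-min recognition trial 1 h later. Exploration video-tracked; discrimination index computed; one-way ANOVA with Newman–Keuls; n = 9–10 per group; mean ± SEM.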

in vitro [9] = details: rat; remark: listed apart in the source
D(2) dopamine receptor = D(2) dopamine receptor (Homo sapiens, UniProt P14416); test: Displacement of [3H]-methylspiperone from human D2 long receptor expressed in HEK293 cells measured after 1 hr by liquid scintillation counter method; format: cell-based
D(2) dopamine receptor, sequence (P14416 whole entry): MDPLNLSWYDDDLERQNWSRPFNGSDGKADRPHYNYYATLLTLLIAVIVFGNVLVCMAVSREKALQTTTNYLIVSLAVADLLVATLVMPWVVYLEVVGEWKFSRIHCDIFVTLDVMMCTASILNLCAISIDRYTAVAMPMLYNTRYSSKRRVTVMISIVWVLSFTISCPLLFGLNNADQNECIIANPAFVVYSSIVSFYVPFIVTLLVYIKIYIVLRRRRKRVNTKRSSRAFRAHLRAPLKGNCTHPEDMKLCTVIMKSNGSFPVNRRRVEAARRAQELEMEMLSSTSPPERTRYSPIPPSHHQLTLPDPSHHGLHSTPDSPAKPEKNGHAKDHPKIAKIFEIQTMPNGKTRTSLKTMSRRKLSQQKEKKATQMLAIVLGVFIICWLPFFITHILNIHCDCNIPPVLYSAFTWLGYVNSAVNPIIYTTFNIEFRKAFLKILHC
Method in brief: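 HEK293 membranes stably expressing human D2L receptor, incubated 1 h at 37°C, then filtered and retained radioactivity counted; (+)-butaclamol 1 μM defines nonspecific binding. Tested in triplicate at 7–8 concentrations (10⁻¹¹–10⁻⁴ M); Ki via Cheng-Prusoff, averaged over at least two independent experiments.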

[10] = Stability of compound in rat liver microsomes; format: ADME, Microsome
Method in brief: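 Incubation in triplicate with rat liver microsomes at 37°C with NADP, G6P, G6P dehydrogenase and MgCl2. Verapamil and donepezil served as microsomal activity standards.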

[11] = target: T6, 5-hydroxytryptamine receptor 6 (Homo sapiens, UniProt P50406); test: Displacement of [3H]LSD from human 5HT6 receptor expressed in HEK293 cells measured after 1 hr by liquid scintillation counter method; format: cell-based
T6 sequence (P50406 whole entry): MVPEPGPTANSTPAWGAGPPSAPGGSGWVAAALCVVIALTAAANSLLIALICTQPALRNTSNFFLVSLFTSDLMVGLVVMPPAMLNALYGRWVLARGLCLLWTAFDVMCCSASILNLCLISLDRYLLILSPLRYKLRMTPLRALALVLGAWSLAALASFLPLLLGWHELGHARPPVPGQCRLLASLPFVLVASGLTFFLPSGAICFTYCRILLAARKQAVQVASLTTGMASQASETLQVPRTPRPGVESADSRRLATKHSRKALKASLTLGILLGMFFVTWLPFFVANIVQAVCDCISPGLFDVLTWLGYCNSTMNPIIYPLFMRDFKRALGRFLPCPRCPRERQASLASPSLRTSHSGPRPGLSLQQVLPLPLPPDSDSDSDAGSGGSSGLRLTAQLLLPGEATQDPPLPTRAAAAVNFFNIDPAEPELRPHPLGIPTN

[12] = Solubility of compound in water; format: physicochemical
[13] = target: 5-hydroxytryptamine receptor 7 (Homo sapiens, UniProt P34969); test: Displacement of [3H]-5-CT from human 5HT7 receptor expressed in HEK293 cells measured after 1 hr by liquid scintillation counter method; format: cell-based
5-hydroxytryptamine receptor 7, sequence (P34969 whole entry): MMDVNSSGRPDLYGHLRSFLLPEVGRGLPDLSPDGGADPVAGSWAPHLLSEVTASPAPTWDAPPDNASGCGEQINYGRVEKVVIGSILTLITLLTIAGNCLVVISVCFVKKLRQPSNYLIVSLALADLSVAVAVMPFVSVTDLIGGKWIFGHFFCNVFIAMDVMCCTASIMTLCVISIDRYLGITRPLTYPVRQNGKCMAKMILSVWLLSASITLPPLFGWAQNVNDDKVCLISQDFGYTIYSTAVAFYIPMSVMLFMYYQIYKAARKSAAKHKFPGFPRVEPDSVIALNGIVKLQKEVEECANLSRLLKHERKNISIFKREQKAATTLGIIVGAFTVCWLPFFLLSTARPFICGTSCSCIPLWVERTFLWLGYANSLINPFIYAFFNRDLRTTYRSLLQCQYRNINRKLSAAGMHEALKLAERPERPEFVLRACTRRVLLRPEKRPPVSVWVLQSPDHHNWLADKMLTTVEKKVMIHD

[14] = target: 5-hydroxytryptamine receptor 2B (Homo sapiens) (UniProt P41595); test: Antagonist activity at human recombinant 5HT2B receptor expressed in CHOK1 cells at 10^-6 M measured after 30 mins by HTRF assay relative to control; format: cell-based; parameters: scale not given: the % may be the effect or the level left
[15] = target: T6, 5-hydroxytryptamine receptor 6; test: Antagonist activity at human 5HT6 receptor expressed in HEK293 cells assessed as inhibition of 5-CT induced cAMP production measured after 30 mins by TR-FRET assay; format: functional, cell-based
[16] = target: Histamine H1 receptor (Homo sapiens) (UniProt P35367); test: Displacement of [3H] pyrilamine from human recombinant H1 histamine receptor at 10^-6 M measured after 60 mins by scintillation counting method relative to control
Histamine H1 receptor (Homo sapiens), sequence (P35367 whole entry): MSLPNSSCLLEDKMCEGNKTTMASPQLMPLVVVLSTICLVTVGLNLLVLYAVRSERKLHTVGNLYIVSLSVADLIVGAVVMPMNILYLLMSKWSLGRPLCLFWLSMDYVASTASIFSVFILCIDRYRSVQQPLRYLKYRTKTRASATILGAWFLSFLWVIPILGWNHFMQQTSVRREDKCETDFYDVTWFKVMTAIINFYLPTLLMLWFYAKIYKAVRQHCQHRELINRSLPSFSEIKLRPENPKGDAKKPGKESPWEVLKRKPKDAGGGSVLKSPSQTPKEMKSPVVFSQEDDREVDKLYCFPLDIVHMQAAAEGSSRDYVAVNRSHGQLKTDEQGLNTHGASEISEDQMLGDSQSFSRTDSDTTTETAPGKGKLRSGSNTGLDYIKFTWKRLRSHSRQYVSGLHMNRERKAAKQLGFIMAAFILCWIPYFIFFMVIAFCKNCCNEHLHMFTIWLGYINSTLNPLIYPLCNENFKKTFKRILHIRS

hERG (KCNH2) = hERG (KCNH2) (Homo sapiens, UniProt Q12809); test: Displacement of [3H] dofetilide from human recombinant ERG at 10^-6 M measured after 60 mins by scintillation counting method relative to control; details: probe [3H]dofetilide
hERG (KCNH2), sequence (Q12809 whole entry): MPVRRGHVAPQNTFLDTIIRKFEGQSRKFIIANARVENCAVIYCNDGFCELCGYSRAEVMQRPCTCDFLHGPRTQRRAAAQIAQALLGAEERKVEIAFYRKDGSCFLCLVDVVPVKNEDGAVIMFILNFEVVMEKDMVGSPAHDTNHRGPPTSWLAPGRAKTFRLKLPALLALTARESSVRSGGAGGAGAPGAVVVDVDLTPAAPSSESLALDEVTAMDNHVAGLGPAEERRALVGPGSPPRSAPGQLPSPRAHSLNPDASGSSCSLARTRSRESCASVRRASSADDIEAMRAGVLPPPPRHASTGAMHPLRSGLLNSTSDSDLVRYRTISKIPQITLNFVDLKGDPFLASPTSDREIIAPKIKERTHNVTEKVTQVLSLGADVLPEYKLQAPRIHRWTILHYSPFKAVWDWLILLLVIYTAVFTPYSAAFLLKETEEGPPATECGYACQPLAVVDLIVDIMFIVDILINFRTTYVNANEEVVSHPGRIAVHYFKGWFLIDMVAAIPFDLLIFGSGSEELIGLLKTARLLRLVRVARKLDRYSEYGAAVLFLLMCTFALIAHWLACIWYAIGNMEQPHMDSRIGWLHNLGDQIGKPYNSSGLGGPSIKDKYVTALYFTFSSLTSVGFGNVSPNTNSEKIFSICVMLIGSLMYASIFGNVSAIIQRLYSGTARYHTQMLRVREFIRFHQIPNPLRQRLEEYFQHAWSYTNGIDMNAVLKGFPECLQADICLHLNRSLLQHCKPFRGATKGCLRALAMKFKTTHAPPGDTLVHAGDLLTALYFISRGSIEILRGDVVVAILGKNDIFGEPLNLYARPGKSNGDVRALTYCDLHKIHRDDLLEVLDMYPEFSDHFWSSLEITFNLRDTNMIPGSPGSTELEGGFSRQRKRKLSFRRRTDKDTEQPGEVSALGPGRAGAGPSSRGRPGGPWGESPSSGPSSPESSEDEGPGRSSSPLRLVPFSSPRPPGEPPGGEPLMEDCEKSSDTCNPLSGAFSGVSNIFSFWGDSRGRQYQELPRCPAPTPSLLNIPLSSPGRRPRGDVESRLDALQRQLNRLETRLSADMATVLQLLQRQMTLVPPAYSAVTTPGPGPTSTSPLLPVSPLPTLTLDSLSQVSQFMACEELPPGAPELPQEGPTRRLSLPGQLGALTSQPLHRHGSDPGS

| Structure (SMILES) | Ki ([2]; read-out: Ki) [µM] | inhibition [3] [%] | inhibition [5] [%] | inhibition [6] [%] | Ki [7] [µM] | microsomal CLint (in vitro [8]; microsomes) [µL/min/mg] | half-life (in vitro [9]; microsomes) [min] | Ki (D(2) dopamine receptor) [µM] | Ki [11] [µM] | other results |
| --- | --- | --- | --- | --- | --- | --- | --- | --- | --- | --- |
| COc1ccc2c(c1)c(-c1cnc(N)[nH]1)cn2S(=O)(=O)c1ccccc1 | > 10 | 82 | 6.7 | 33.1 | 0.794 |  |  |  |  | inhibition [1]: 5.6%; inhibition [4]: 1.7% |
| COc1cc2c(cc1OC)C(=O)C(CC1CCN(Cc3ccccc3)CC1)C2 (stereo not given) [DONEPEZIL] |  |  |  |  |  | 17.6 | 79 |  |  | Activity (Rattus norvegicus): Active |
| Cc1nc(N)[nH]c1-c1ccc2ccn(S(=O)(=O)c3ccccc3)c2c1.Cl | > 10 |  |  |  | 1.17 | 104 | 13 | 0.708 | 0.004 | Stability [10]: Unstable; solubility ([12]; buffer): Soluble; Ki ([13]; read-out: Ki): 0.776 µM |
| CC(=O)Nc1nc(C)c(-c2cn(S(=O)(=O)c3ccccc3)c3ccccc23)[nH]1 [listing 1 of 2 here] |  | 22.4 |  | -1.5 |  |  |  |  |  | Activity [14]: -1.9%; Kb [15]: 0.0013 µM; inhibition [16]: -5.9% |
| CC(=O)Nc1nc(C)c(-c2cn(S(=O)(=O)c3ccccc3)c3ccccc23)[nH]1 [listing 2 of 2 here] | > 10 |  |  |  | > 10 | 7.3 | 190 | > 10 | 0.025 | Stability [10]: Stable; solubility ([12]; buffer): Insoluble; Ki ([13]; read-out: Ki): > 10 µM |
| Cc1nc(N)[nH]c1-c1cn(S(=O)(=O)c2ccccc2)c2ccccc12 | > 10 | 71.6 | 3.8 | 12.2 | 0.1 |  |  |  |  | inhibition [1]: 7.6%; inhibition [4]: 4.5% |
| COc1ccc2c(c1)c(-c1[nH]c(NCC(F)F)nc1C)cn2S(=O)(=O)c1ccccc1 |  | 28 | -4 | 4 | 1.23 |  |  | 3.98 | 0.021 | Ki ([2]; hek293): Not Active; microsomal CLint (in vitro [8]; liver microsomes): 39 µL/min/mg; Kb [15]: 0.013 µM; half-life (in vitro [9]; liver microsomes): 36 min; solubility ([12]; water, read-out: solubility): 1000 to 10000 µg/mL (≈ 2.24 to 22.4 mM); Ki ([13]; hek293): Not Active; inhibition [16]: 1% |
| CC(=O)Nc1nc(C)c(-c2cn(S(=O)(=O)c3ccccc3)c3ccccc23)[nH]1.Cl |  |  |  |  |  |  |  |  |  | inhibition at 1 h, 1 µM (hERG (KCNH2)): 2.4%; solubility ([12]; water, read-out: solubility): 100 to 10000 µg/mL |
